The text below walks through data of ChEMBL document CHEMBL3132813, “Exploring novel strategies for AIDS protozoal pathogens: α-helix mimetics targeting a key allosteric protein-protein interaction in C. hominis TS-DHFR” (Medchemcomm, 2013).

One may read the IC50 as the concentration that inhibits the measured activity by half. A lower IC50 goes with inhibition by little substance.

Bounds are passed on as bounds.

Assay [1] in a line: Inhibition of DHFR activity of Cryptosporidium hominis thymidylate synthase-dihydrofolate reductase beta face mutant by steady state kinetic assay. A digest of the protocol:
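Recombinant bifunctional TS–DHFR, Beta Face crossover-helix mutant, expressed in E. coli BL21. DHFR reaction was followed spectroscopically at 340 nm under steady-state conditions. Helix mimetic was added from a DMSO stock and preincubated with enzyme and substrates for 30 minutes before the reaction was started. Rates were normalized to a matched DMSO blank and fit as dose–response to give the IC50, reported as mean ± SD.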

Another assay deals with T1, Dihydrofolate reductase (Homo sapiens, UniProt P00374).
T1 sequence (P00374 whole entry): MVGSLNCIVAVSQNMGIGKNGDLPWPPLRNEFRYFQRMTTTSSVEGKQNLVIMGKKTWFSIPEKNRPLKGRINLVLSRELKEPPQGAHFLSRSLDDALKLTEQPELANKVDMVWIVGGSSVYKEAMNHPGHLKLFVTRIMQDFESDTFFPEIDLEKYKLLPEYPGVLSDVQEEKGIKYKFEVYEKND
Nature of the assay: Inhibition of human DHFR. A digest of the protocol:
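Steady-state spectrophotometric assay at 340 nm, run separately for DHFR and TS reactions. Compound preincubated 30 min with enzyme and substrates before starting the reaction. Identical enzyme and ligand concentrations for all targets. DMSO-matched blank; rates normalized to it. IC50 as mean ± standard deviation.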

Another assay has as its system Cryptosporidium hominis. The experiment in a line: Inhibition of DHFR activity of Cryptosporidium hominis thymidylate synthase-dihydrofolate reductase beta face mutant by steady state kinetic assay relative wild type TS-DHFR. The method in brief: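 Bifunctional TS–DHFR enzymes (wild type and crossover-helix mutants) were over-expressed in E. coli BL21 and purified. DHFR activity was followed at 340 nm by steady-state spectroscopy. Enzyme and substrates were preincubated with mimetic for 30 min before starting the reaction. Rates were normalized to a matched DMSO blank. Enzyme and ligand concentrations were the same for each target, and IC50 was given as mean ± SD.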

Consider `CC(C)CN(C(=O)Nc1ccc(CCC(=O)O)cc1Cc1ccccc1)C(=O)c1ccc(OCC(=O)O)c(Cc2ccccc2)c1`, for which the IC50 was 18 µM in assay [1] and greater than 1000 µM against Dihydrofolate reductase. Further, the Ratio IC50 with Cryptosporidium hominis worked out at 10.
